Test results reported in PMC6214403 (Bioorganic & medicinal chemistry, 2018).
Blank lines part the entries; values can stand above or below the molecule they belong to.

What was measured:
[1] = Oxidation susceptibility / stability with rat liver microsomes by mass analysis; type: in vitro ADME; conditions: 37 °C
Summary of the method: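 Test compound incubated with rat liver microsomes at 37 °C over a time course. Samples analysed by mass spectrometry, with extracted-ion chromatograms monitored for parent and oxidised species. Recovery calculated from the AUC of the extracted ion.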

[2] = values determined in Sprague Dawley rat; cited from earlier work
[3] = target: MYC (Homo sapiens, UniProt P01106); assay: Affinity for MYC; type: binding
[4] = Mouse i.v. PK study of 5g; type: in vivo, C57Bl6 mice; conditions: 5g versus 5a
[5] = test system: CEF transfected with ATG-MYC; assay: Focus assay: microtumor formation by ATG-MYC expressing vector in CEF; type: cell-based, chicken

Sequence of MYC (P01106 whole entry, species assumed): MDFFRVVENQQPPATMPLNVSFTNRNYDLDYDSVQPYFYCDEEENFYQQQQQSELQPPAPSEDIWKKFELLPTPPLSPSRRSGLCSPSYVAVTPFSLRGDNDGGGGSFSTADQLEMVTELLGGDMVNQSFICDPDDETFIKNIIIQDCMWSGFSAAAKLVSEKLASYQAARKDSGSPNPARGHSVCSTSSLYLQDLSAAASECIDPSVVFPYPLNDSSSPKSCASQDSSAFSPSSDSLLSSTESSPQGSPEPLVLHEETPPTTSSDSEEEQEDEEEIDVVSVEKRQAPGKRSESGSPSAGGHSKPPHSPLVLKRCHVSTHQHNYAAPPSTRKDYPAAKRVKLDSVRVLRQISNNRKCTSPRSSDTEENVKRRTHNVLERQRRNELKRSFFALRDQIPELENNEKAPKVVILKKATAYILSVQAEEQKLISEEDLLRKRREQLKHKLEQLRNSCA

fate of nitro group on incubation with rat liver microsomes [1]: readily eliminated
SMILES: NC(=O)c1ccc(-c2cc(-c3ccc([N+](=O)[O-])cc3)nc(-c3ccco3)c2)cc1 [5a]
Half-life [2]: 1.6 h

ligand efficiency (LE) [3]: 0.36 | improvement in exposure (AUC) compared with 5a [4]: 30 fold
SMILES: NC(=O)c1ccc(-c2cc(-c3ccc(-c4nccs4)cc3)nc(-c3ccco3)c2)cc1 [5g]

SMILES: c1coc(-c2cc(-c3nccs3)cc(-c3ccc(-c4nccs4)cc3)n2)c1 [5j]
activity in the CEF assay [5]: not found to have any activity

SMILES: CS(=O)(=O)NC(=O)c1ccc(-c2cc(-c3ccc(C#N)cc3)nc(-c3ccco3)c2)cc1 [5m]
loss of potency compared to 5a ([5]; CEF assay): 10 fold
